PERK inh: inhibitors of human PERK kinase; CHO PERK-DD fusion, SEAP luminescence translation reporter; inhibition, % at 5.6 µM; 220,000 compounds, 0.17% hits;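 active = inhibition above the mean inhibition of all tested compounds plus 3 SD, set separately per screening campaign, cut at about 2.9% in these data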;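 note: PERK kinase domain activated by AP20187 dimerizer at 100 nM; 0% = DMSO with dimerizer and 100% = rapamycin at 8.4 µM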
Hck Nef HTS: blocks Nef-activated human Hck kinase; inhibition, % at 20 µM; P08631; 220,000 compounds, 0.68% hits; Recombinant Hck-YEEI plus Nef, Z-Lyte FRET kinase assay;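 active = Hck-Nef kinase inhibition above about 50%, limit read from the data; inactive = inhibition below that limit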;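 note: 0% = DMSO with Hck plus Nef and 100% = Hck alone without Nef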
Target sequence (P08631 whole entry, looked up): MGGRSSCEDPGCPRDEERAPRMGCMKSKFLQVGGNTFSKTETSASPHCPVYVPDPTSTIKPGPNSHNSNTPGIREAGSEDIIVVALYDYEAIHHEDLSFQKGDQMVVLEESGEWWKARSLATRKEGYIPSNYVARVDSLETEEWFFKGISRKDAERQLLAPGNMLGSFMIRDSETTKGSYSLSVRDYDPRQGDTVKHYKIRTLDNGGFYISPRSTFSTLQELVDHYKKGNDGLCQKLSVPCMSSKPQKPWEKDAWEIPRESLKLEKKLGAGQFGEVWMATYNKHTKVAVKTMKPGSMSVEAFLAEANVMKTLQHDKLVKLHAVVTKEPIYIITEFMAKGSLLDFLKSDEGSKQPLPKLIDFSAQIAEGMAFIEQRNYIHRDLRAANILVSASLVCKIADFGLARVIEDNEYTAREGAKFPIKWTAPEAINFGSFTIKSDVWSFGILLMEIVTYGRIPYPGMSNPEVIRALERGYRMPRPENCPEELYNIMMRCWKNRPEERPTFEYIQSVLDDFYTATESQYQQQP
TAG inh: triacylglycerol accumulation inhibition. H9c2 cells, Nile Red lipid (TAG) fluorescence; cells loaded with 200 µM oleic acid. inhibition, % at 12.5 µM. 230,000 compounds, 0.66% hits. AID 651582;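 active = pattern-corrected inhibition of lipid staining of at least 50% with the nuclear-stain viability signal not falling by more than 50%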;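 note: 0% = DMSO wells and 100% = triacsin C control wells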
MDM2 E3 inh: inhibitors of human Mdm2 E3 ubiquitin ligase | cell-based MDM2 ubiquitination luciferase reporter, 2 h; 0 = plate control, 100 = twice control, blank-subtracted | 210,000 compounds, 0.11% hits | signal enhancement, % at 5 µM;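 active = signal enhancement of 30% or more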;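 note: luminescence tracks abundance of the self-degrading MDM2-luciferase fusion protein; higher signal means inhibition of MDM2 E3 ligase activity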
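Material: stable MDM2–luciferase fusion reporter cells / Quantity: 2000 cells/well / Dosing: single 5 µM compound dose, 0.2% final DMSO / Buffer or medium: DMEM / Schedule: 4 h cell settling then 2 h compound exposure, 37 °C / Detection: luminescence with SteadyLite reagent, 15 min at room temperature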
PKD1 inh: blocks activity of human protein kinase D1 | Q15139 | PKD1 kinase fluorescence polarization assay | inhibition, % (test concentration not listed) | 200,000 compounds, 0.056% hits | AID 797; in the data active = inhibition above about 50%
Rad51 HR inh: Rad51 (human) homologous recombination inhibition; AID 1385; Q06609; inhibition, % at 10 µM; hRad51 DNA strand exchange, fluorescence dequenching; 200,000 compounds, 0.085% hits;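 active = inhibition above 40% at the single screening dose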;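 note: 0% = DMSO control wells and 100% = blanks with heterologous ssDNA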
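Assay system: Human Rad51 nucleoprotein filaments preassembled on unlabelled ssDNA | Reagent: Donor/quencher-labelled 47-bp dsDNA substrate | Doses: One concentration, 10 µM final | Times: 37 °C 15-min filament assembly, 30-min compound preincubation, 15-min exchange | Technique: Fluorescein emission 520 nm, excitation 485 nm | Benchmarks: Plate control and blank wells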
H9c2 TAG conf: triacylglycerol accumulation inhibition, confirmation; shares compounds with TAG inh; H9c2 lipid accumulation, Nile Red fluorescence; cells loaded with 200 µM oleic acid; inhibition, % at 12.5 µM; 990 compounds, 71% hits; AID 651629;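 active = mean inhibition across replicates of 40% or more; inactive = mean inhibition below 40%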;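 note: plate controls were DMSO only wells for no effect and Triacsin C treated wells for full effect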
Starred values were filed as active, the others as inactive; . = not tested or not shown. Most compounds without a hit are left out; they make up all but 1.3% or so of the library.

SMILES	PERK inh	Hck Nef HTS	TAG inh	MDM2 E3 inh	PKD1 inh	Rad51 HR inh	H9c2 TAG conf
COc1ccc(-c2nc3ccccc3s2)cc1O	0	5	-29	-85	-4	3	.
CN(/N=C/c1ccc(O)cc1O)c1nc(-c2ccccc2)cc(-c2ccccc2)n1	0	1	.	0	-14	.	.
O=C(COc1ccccc1-c1ccccc1)N/N=C/c1cccc2ccccc12	-1	-1	63*	-8	1	1	36
COCCN(Cc1ccccc1)C(=O)C1CCN(C(=O)Nc2ccccc2)CC1	.	.	54*	.	.	.	45*
COc1ccc(C(=O)Nc2ccc(-c3nnn(CC(=O)NCc4ccco4)n3)cc2)cc1	0	17	53*	.	.	-9	16
CCOc1ccc(NC(=O)CN(C)C(=O)c2cc(-c3ccc(OC)cc3)nc3ccccc23)cc1OCC	.	.	53*	.	.	.	63*
CCc1nc2ccc(C(=O)NCc3ccc4c(c3)OCO4)cn2c1N(CCC(C)C)CCN(C)C	.	.	73*	.	.	.	30
Cc1cc(NC(=O)CSc2nc(-c3ccco3)cc(C(F)(F)F)n2)no1	1	-1	66*	-4	0	-8	58*
CCCCCCn1c(SCC(=O)NC2CCS(=O)(=O)C2)nc2ccccc2c1=O (stereo unspecified)	.	.	-8	.	.	.	.
CC1(C)Cc2c(C#N)c(SCC(=O)c3ccccc3)nc(N3CCOCC3)c2CS1	-1	-1	51*	8	1	-4	59*
Cc1nc2c(ccc3nc(NC(=O)Cc4cccc5ccccc45)sc32)s1	0	-2	51*	.	-6	.	58*
Cn1c(O)c(N=NC(=O)c2ccccc2O)c2ccccc21	1	17	.	-21	-4	-4	.
COc1ccc2cc3cc(C(=O)NCCc4ccc(OC)c(OC)c4)oc3nc2c1	-1	2	67*	-3	-7	.	44*
N#CC1=C(SCC(=O)c2ccc(Br)cc2)NC2=C(C(=O)CCC2)C1c1ccco1 (stereo unspecified)	1	-2	57*	-8	-1	.	40
O=C(Cn1cc(C(F)(F)F)cc(Cl)c1=O)NC1CCS(=O)(=O)C1 (stereo unspecified)	.	.	-16	.	.	.	.
C=C(C)Cn1c2ccc(NC(=O)NCCc3ccccc3)cc2c(=O)n1C	.	.	21	.	.	.	.
O=C(CSc1ccc(-c2cccc([N+](=O)[O-])c2)nn1)N1CCCC1	0	-7	60*	-2	0	5	3
CCC(=O)NC(Nc1sc2c(c1C(=O)OC)CCCC2)(C(F)(F)F)C(F)(F)F	1	0	51*	0	2	-1	26
CCOC(=O)Cn1nc2oc(=O)c(CCN3CCN(c4ccccc4OC)CC3)c(C)c2c1C	.	.	2	.	.	.	.
CC(C)N(C#N)c1nc(N2CCOCC2)nc(N2CCOCC2)n1	0	2	51*	-8	-4	-4	32
O=C(CCC(=O)N1CCOc2ccc(Cl)cc21)NCCCN1CCN(c2ccccc2F)CC1	.	.	-9	.	.	.	.
COc1ccc(COc2cc(-c3cccc(OC)c3)nc3ccc(NC(=O)c4ccccc4)cc23)cc1	1	-5	.	.	-16	2	.
Cn1c(N)c(C(=O)COC(=O)c2ccc(Br)o2)c(=O)n(C)c1=O	1	-1	.	-1	-4	5	.
CCOC(=O)N1CCC(N2Cc3cccc(C(=O)Nc4ccc(CC)cc4)c3C2=O)CC1	-2	-3	70*	-16	-7	-2	27
COc1cc(NC(=S)Nc2ccccn2)cc(OC)c1	0	2	.	11	4	9	.
SMILES	PERK inh	Hck Nef HTS	TAG inh	MDM2 E3 inh	PKD1 inh	Rad51 HR inh	H9c2 TAG conf
O=C(Cn1nnc(-c2ccc(Cl)cc2)n1)NCc1ccco1	0	16	.	-14	-5	.	.
COc1ccc(Nc2cccccc2=O)cc1	1	2	2	-13	11	-3	.
COc1ccc(NC(=S)N2CCc3ccccc3C2)cc1	-1	1	.	.	-5	.	.
Cn1nc(SCc2ccccc2)c(=O)n(C(c2ccccc2)c2ccccc2)c1=O	.	.	-31	.	.	.	.
CCc1cccc(C)c1NC(=S)NCc1ccc2[nH]c(C)cc2c1	0	-2	14	.	-10	-6	.
CCCCN(C)C(=O)c1ccc(Nc2nc(C(N)Cc3ccc(C(F)(F)F)cc3)cs2)nc1 (stereo unspecified)	.	.	56*	.	.	.	71*
COc1ccc(S(=O)(=O)N2N=C(C)Oc3ccccc3C2=O)cc1	0	0	63*	-5	-6	-5	54*
COc1cc2c(cc1C1NC(=S)NC(C)=C1C(N)=O)CCCC2 (stereo unspecified)	0	20	33	-9	-6	16	.
COc1cc(NC(=O)Nc2nc(C(N)CCc3ccccc3)cs2)cc(OC)c1OC (stereo unspecified)	.	.	83*	.	.	.	89*
COc1cc(CCCN2CCNC[C@@H]2c2ccccc2)cc(OC)c1OC	.	.	85*	.	.	.	6
CN1CCN(NC(=O)c2ccc(S(=O)(=O)N3CC4(C)CC3CC(C)(C)C4)cc2)CC1 (stereo unspecified)	-1	2	9	-6	.	-16	.
O=C(c1ccc(F)cc1F)N1CCCN(c2nc(-c3ccccc3)ns2)CC1	-1	14	75*	-7	.	18	2
COc1cc([N+](=O)[O-])ccc1NC(=O)CSc1nc2ccccc2n1-c1ccccc1	0	9	.	0	-12	1	.
CCOC(=O)CSc1nnc(-c2ccc(OC)cc2OC)o1	-1	7	.	-1	-2	-2	.
Cc1cc(F)ccc1S(=O)(=O)N1CCCOC1CNC(=O)C(=O)NCc1ccncc1 (stereo unspecified)	.	.	11	.	.	.	.
CCn1c(CC(=O)Nc2ccccc2)n[nH]c1=S	0	25	9	-1	-7	2	.
CCN(CC)CCCN(C(=O)c1cccs1)c1nc(-c2ccc(OC)cc2)cs1	-2	0	55*	-13	-12	-1	47*
CC(C)NC(=O)N(C)C[C@H]1Oc2cc(C#Cc3ccc(F)cc3)ccc2S(=O)(=O)N([C@H](C)CO)C[C@H]1C	.	.	56*	.	.	.	63*
CC(=O)O[C@H]1C(=O)[C@]2(C)[C@H]([C@H](OC(=O)c3ccccc3)[C@]3(O)C[C@H](OC(=O)[C@H](O)[C@@H](NC(=O)c4ccccc4)c4ccccc4)C(C)=C1C3(C)C)[C@]1(OC(C)=O)CO[C@@H]1C[C@@H]2O	.	.	54*	.	.	2	57*
CCCCCCN(C(=O)CCCN1C(=O)NC(c2ccc(-c3ccccc3)cc2)C(C(=O)OCc2ccccc2)=C1C)C(C)C(=O)NCCCC (stereo unspecified)	.	.	38	.	.	.	.
CCc1c(C)c(C#N)c2nc3ccccc3n2c1NCC1CCCO1 (stereo unspecified)	-3	21	4	-11	4	0	.
COc1ccc(Cc2n[nH]c(=S)o2)cc1	1	24	56*	-3	-5	17	3

From PubChem BioAssay
